Assay results pooled from the literature.
Protocols differ between the studies behind these lines.
Target: Eukaryotic translation initiation factor 2-alpha kinase 3 (EIF2AK3, Homo sapiens, UniProt Q9NZJ5)
Sequence (Q9NZJ5 30-1116, as in one of the studies): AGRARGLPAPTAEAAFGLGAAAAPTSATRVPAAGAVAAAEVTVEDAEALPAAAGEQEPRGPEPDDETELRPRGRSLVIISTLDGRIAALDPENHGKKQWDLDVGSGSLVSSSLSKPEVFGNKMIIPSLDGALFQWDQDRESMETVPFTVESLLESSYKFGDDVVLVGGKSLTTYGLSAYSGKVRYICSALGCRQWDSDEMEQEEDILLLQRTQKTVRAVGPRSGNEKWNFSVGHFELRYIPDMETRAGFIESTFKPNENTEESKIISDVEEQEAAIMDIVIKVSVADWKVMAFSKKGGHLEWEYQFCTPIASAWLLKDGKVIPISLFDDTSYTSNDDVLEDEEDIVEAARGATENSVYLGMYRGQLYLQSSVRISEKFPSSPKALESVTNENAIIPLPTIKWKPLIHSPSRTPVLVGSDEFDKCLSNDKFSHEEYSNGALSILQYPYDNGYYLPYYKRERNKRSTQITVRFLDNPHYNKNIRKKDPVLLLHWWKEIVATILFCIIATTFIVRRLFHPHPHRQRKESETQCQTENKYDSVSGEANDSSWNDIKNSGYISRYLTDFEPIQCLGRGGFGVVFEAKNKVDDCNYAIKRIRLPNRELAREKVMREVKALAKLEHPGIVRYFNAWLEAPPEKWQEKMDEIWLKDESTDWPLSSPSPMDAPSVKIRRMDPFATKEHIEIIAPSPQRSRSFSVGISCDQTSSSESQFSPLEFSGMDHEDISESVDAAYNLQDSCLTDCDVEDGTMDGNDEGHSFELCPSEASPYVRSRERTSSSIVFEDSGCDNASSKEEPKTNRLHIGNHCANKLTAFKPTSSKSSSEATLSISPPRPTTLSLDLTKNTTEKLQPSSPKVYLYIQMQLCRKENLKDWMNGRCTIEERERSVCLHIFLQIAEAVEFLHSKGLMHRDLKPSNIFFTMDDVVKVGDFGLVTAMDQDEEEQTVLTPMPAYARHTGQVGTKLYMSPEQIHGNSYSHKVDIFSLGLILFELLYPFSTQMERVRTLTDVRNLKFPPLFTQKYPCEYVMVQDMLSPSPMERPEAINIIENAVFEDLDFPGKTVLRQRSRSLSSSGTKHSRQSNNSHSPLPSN

SMILES	test	setting	measurement	value
Cc1cnc(NC2CCOCC2)nc1-n1cnc(C(=O)NC(CN)c2cc(F)cc(Cl)c2)c1 (stereo not drawn)	enzyme activity, inhibitor, radiometric	1 µM	remaining activity	101%
CN1CC(Oc2cnc(C#N)cc2-c2ccn3nc(NC(=O)C4CC4)cc3c2)C1	enzyme activity, inhibitor	1 µM	inhibition	0%
CC(C)(C)c1nc2c(s1)c1nc(N)ncc1c1ccc(NS(=O)(=O)c3c(F)cccc3F)c(F)c12	enzyme activity, inhibitor, radiometric	1 µM	remaining activity	47%
CCCCNc1ncc2c(-c3ccc(F)cc3)nn(C[C@H]3CC[C@H](N)CC3)c2n1	target engagement in cells, inhibitor, chemoproteomics	20 mM	inhibition	17%
CNC(=O)c1cc2c(Oc3ccc(NC(=O)C4(C(=O)Nc5ccc(F)cc5)CC4)cc3)ccnc2cc1OC	enzyme activity, inhibitor, radiometric	1 µM	inhibition	73%
Cc1ccc(NC(=O)c2ccc(C)c(C(F)(F)F)c2)cc1C#Cc1nn(C2CCC(O)CC2)c2ncnc(N)c12 (stereo not drawn)	cell-free assay	10 µM	remaining signal	39%
CCN(CC)c1ccc(C2=NNC(=O)CC2C)cc1[N+](=O)[O-] (stereo not drawn)	enzyme activity, inhibitor	10 µM	remaining activity	110%
Cc1ccc(C(=O)NCc2ccsc2)cc1C#Cc1cn(C(C)C)c2ncnc(N)c12	enzyme activity, inhibitor	1 µM	activity vs control	82%
CC/C(=N\NC(=O)NCc1cccc(O)c1)c1ccc(O)c(C)c1O	enzyme activity, inhibitor	0.1 µM	inhibition	4.2%
FC(F)(F)Oc1cccc(-c2cnc3ccc(-c4ccncc4)nn23)c1	enzyme activity, inhibitor, radiometric	1 µM	activity vs control	74%
COc1cc(Nc2cnc(C#N)c(O[C@H](C)CN(C)C)n2)ncc1-c1cnn(C)c1	enzyme activity, inhibitor, radiometric	1 µM	remaining activity	101%
COc1cccc2c(NCc3ccccc3)nc(-n3c(N)nc4ccccc43)nc12	target engagement in cells, inhibitor, chemoproteomics	20 mM	inhibition	-7.4%
COc1cc(/C=C/C(=O)CC(=O)/C=C/c2ccc(O)c(OC)c2)ccc1O	enzyme activity, inhibitor	1 µM	activity vs control	95%
CC(C)(C)c1nc(-c2cccc(NS(=O)(=O)c3c(F)cccc3F)c2F)c(-c2ccnc(N)n2)s1	enzyme activity, inhibitor, radiometric	1 µM	remaining activity	4%
Cc1cc(NC(=O)c2cccc3cc(-c4cccc5[nH]nc(N)c45)ccc23)ccc1F	enzyme activity, inhibitor	0.1 µM	activity vs control	94%
